Results of several laboratories.
Compare with care: the assays were run in different laboratories.
Nuclear receptor subfamily 4 group A member 2: Nuclear receptor subfamily 4 group A member 2 (Homo sapiens, UniProt P43354)
P2RY14: P2Y purinoceptor 14 (P2RY14, Homo sapiens, UniProt Q15391)
IRAK4: Interleukin-1 receptor-associated kinase 4 (IRAK4, Homo sapiens, UniProt Q9NWZ3)

| Compound | target | test | system | setting | endpoint | result |
| --- | --- | --- | --- | --- | --- | --- |
| CCC(C)(C)C(=O)O[C@H]1C[C@@H](C)C=C2C=C[C@H](C)[C@H](CC[C@@H]3C[C@@H](O)CC(=O)O3)[C@H]21 | Nuclear receptor subfamily 4 group A member 2 | thermal stability, DSF |  | 100 µM | ΔTm | -11 °C |
| CC(C)OC(=O)[C@H](Cc1c[nH]c2ccccc12)NC(=O)C1COc2ccccc2O1 (stereo partly drawn) | P2RY14 | cAMP, antagonist | HEK293 | 0.1 µM | inhibition | 9.84% |
| COCCOCc1ccc(-c2cc3onc(-c4ccccc4)c3c(=O)n2C)cc1 | Nuclear receptor subfamily 4 group A member 2 | thermal stability, DSF |  | 100 µM | ΔTm | -0.54 °C |
| CS(=O)(=NC#N)c1ccccc1Nc1nc(Nc2ccnc(CO)c2)ncc1Cl (stereo not drawn) | IRAK4 | enzyme activity, inhibitor, radiometric |  | 1 µM | remaining activity | 4.68% |
| Cc1nc2c(Cl)cccn2c1NC(=O)c1ccc(-c2ccc(N(C)C)cc2)o1 | Nuclear receptor subfamily 4 group A member 2 | thermal stability, DSF |  | 100 µM | ΔTm | -1.88 °C |
| C1=C/COCc2cc(ccc2OCCN2CCCC2)Nc2nccc(n2)-c2cccc(c2)COC/1 | Tyrosine-protein kinase JAK3, JH1 (JAK3, Homo sapiens, UniProt P52333) | cell-free assay |  | 0.1 µM | remaining signal | 7.2% |
| Cc1cc(O)c(-c2ccc([C@@H](C)CN(C)C)cc2)c2c1[nH]c(=O)c1sccc12 | TRAF2 and NCK-interacting protein kinase (TNIK, Homo sapiens, UniProt Q9UKE5) | enzyme activity, inhibitor |  | 0.1 µM | inhibition | 10.5% |
| O=C(COc1ccc(C(F)(F)F)cc1)N[C@@H](Cc1c[nH]c2ccccc12)C(=O)O | P2RY14 | cAMP, antagonist | HEK293 | 0.1 µM | inhibition | 34.8% |
| C[C@H](NC(=O)C(=O)Nc1ccccc1C(C)(C)C)C(=O)N[C@@H](CC(=O)O)C(=O)COc1c(F)c(F)cc(F)c1F | Caspase-1 (CASP1, Homo sapiens, UniProt P29466) | enzyme activity, inhibitor |  |  | kinact/KI | 2.42e+06 M⁻¹ s⁻¹ |
| NC/C(=C\F)COc1cccc(Cn2c(=S)[nH]c(=O)c3[nH]cnc32)c1 | Eosinophil peroxidase (Homo sapiens, UniProt P11678) | enzyme activity, inhibitor |  | 10 µM | remaining activity | 90.7% |
| CCOC(=O)[C@H](Cc1c[nH]c2ccccc12)NC(=O)COc1ccc(C)cc1 | P2RY14 | cAMP, antagonist | HEK293 | 0.1 µM | inhibition | -48.9% |
| CCC(=O)NS(=O)(=O)c1ccc(-c2c(-c3ccccc3)noc2C)cc1 | Nuclear receptor subfamily 4 group A member 2 | thermal stability, DSF |  | 100 µM | ΔTm | -1.15 °C |
| O=C(N[C@@H](Cc1c[nH]c2ccccc12)C(=O)O)c1cccs1 | P2RY14 | cAMP, antagonist | HEK293 | 0.1 µM | inhibition | 68% |
| O=C(O)CCc1nc(-c2ccccc2)c(-c2ccccc2)o1 | Nuclear receptor subfamily 4 group A member 2 | thermal stability, DSF |  | 100 µM | ΔTm | -0.6 °C |
| COc1ccc2oc(-c3ccc4nc(N)oc4c3)c/c(=N\c3ccccc3NC(=O)CCN)c2c1 | Eukaryotic elongation factor 2 kinase (EEF2K, Homo sapiens, UniProt O00418) | binding |  | 1 µM | remaining binding | 101% |
| COc1cccc2c(Nc3ccc4[nH]c(C(=O)N/N=C/c5ccc(SC)cc5)cc4c3)cc(C)nc12 | Nuclear receptor subfamily 4 group A member 2 | thermal stability, DSF |  | 100 µM | ΔTm | 0.02 °C |
| C#Cc1cc(-c2cc(Nc3nc(N[C@@H](C)c4ccc(F)cn4)ncc3Cl)n[nH]2)ccc1C=O | Tyrosine-protein kinase JAK3 (JAK3, Homo sapiens, UniProt P52333) | enzyme activity, inhibitor |  | 0.2 µM | inhibition | 82.1% |
| C[C@]1(O)CCCN(c2nc(Nc3ccc(S(=O)(=O)N[C@H]4CC[C@H](CN5CCN(c6ccc(C7CCC(=O)NC7=O)cc6F)CC5)CC4)cc3Cl)ncc2C(F)(F)F)C1 (stereo partly drawn) | Serine/threonine-protein kinase ULK1 (ULK1, Homo sapiens, UniProt O75385) | binding, competition with immobilised ligand |  | 1 µM | remaining binding | 32% |
| CC(C)OC(=O)[C@H](Cc1c[nH]c2ccccc12)NC(=O)COc1ccc(Br)cc1 | P2RY14 | cAMP, antagonist | HEK293 | 0.1 µM | inhibition | 38.3% |
| CCN(CC)CCCC(C)Nc1ccnc2cc(Cl)ccc12 (stereo not drawn) | Nuclear receptor subfamily 4 group A member 2 | thermal stability, DSF |  | 100 µM | ΔTm | 0.14 °C |
| O=C(COc1ccccc1)N[C@@H](Cc1c[nH]c2ccccc12)C(=O)O | P2RY14 | cAMP, antagonist | HEK293 | 0.1 µM | inhibition | 82.7% |
| CCCCC(=O)Nc1ccc(-c2ccc3ncn(CCC)c(=O)c3c2)cn1 | Cyclin-dependent kinase-like 1 (CDKL1, Homo sapiens, UniProt Q00532) | binding, competition with immobilised ligand |  | 0.5 µM | remaining binding | 75% |
| CC(C)OC(=O)[C@H](Cc1c[nH]c2ccccc12)NC(=O)c1ccc2ccccc2n1 | P2RY14 | cAMP, antagonist | HEK293 | 0.1 µM | inhibition | 55.4% |
| C#Cc1cnc(Nc2ccc(CO)cc2)nc1Nc1ccccc1C(=O)NC | IRAK4 | enzyme activity, inhibitor, radiometric |  | 1 µM | remaining activity | 1.23% |
| O=Cc1ccc(OCC(=O)N[C@@H](Cc2c[nH]c3ccccc23)C(=O)O)cc1 | P2RY14 | cAMP, antagonist | HEK293 | 0.1 µM | inhibition | 58.7% |
| C=C1C(=O)O[C@@H]2C[C@@]3(C)CCCC(=C)[C@@H]3C[C@H]12 | Nuclear receptor subfamily 4 group A member 2 | thermal stability, DSF |  | 100 µM | ΔTm | -0.65 °C |
| N#Cc1ccc(NC(=O)Nc2ccccc2)cc1 | TGF-beta receptor type-1 (TGFBR1, Homo sapiens, UniProt P36897) | cell-free assay, competition with immobilised ligand |  | 25 µM | remaining binding | 81% |
